From ChEMBL document CHEMBL4680077, “Differentiation of skeletal osteogenic progenitor cells to osteoblasts with 3,4-diarylbenzopyran based amide derivatives: Novel osteogenic agents” (Eur J Med Chem, 2016)
Calls of active or inactive are those of the source. The rule behind the calls is not given here.

Tests used:
Calvarial osteoblast = assay: Induction of osteoblast differentiation in mouse calvarial osteoblast assessed as increase in RUNX-2 mRNA expression at 1 pM incubated for 24 hrs by qPCR analysis; format: functional, cell-based
Procedure, shortened: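 Calvarial osteoblasts were treated at 1 pM for 24 and 48 h. Total RNA was extracted with TRIzol, and cDNA was made from 2 µg RNA. qPCR ran 40 cycles for BMP-2, RUNX-2, OCN and collagen type 1, with normalization to GAPDH. Mean ± SEM of three independent experiments.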

Mus musculus [1] = assay: In vivo osteogenic activity in ovariectomized BALB/c mouse assessed as increase in energy required to break bone at 1 to 10 mg/kg, po via gavage administered for 1 month by TKC Muromachi bone strength testing method; format: functional, organism-based; settings: dose 1-10 mg/kg, time 1.0 months
Procedure, shortened: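 Ovariectomized balb/c mice were gavaged with 1 or 10 mg kg-1 daily for one month. Bones were then tested on a bone strength tester for energy, stiffness and force to break. Mean ± SEM compared with the Ovx vehicle group.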

Mus musculus [2] = assay: In vivo osteogenic activity in ovariectomized BALB/c mouse assessed as decrease in serum OCN at 1 to 10 mg/kg, po via gavage administered for 30 days; format: functional, organism-based; settings: dose 1-10 mg/kg, time 30.0 day
Procedure, shortened: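 Eight-week-old female balb/c mice were ovariectomized and dosed once daily by oral gavage at 1 or 10 mg kg-1 in vehicle (gum acacia in water) for 30 days; sham and Ovx vehicle groups served as controls. Serum CTx and osteocalcin were assayed in duplicate. n = 10 per group; mean ± SEM.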

[3] = Initial concentration in Sprague-Dawley rat at 1 mg/kg, iv measured upto 24 hrs by LC-MS/MS analysis; format: ADME, organism-based; settings: in vivo
[4] = Clearance in Sprague-Dawley rat at 1 mg/kg, iv measured upto 24 hrs by LC-MS/MS analysis; format: ADME, organism-based; settings: in vivo
[5] = Elimination rate constant in Sprague-Dawley rat at 1 mg/kg, po measured upto 24 hrs by LC-MS/MS analysis; format: ADME, organism-based; settings: in vivo
Procedure, shortened: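 Female Sprague-Dawley rats (n = 4), fasted overnight 12–14 h, dosed orally at 1 mg kg-1 as a 0.25% CMC suspension and fed 3 h post-dose. Retro-orbital blood was taken from 0.25 to 24 h. Plasma was hexane-extracted and assayed by LC-MS/MS. Cmax and Tmax were read from the data; other parameters came from non-compartmental analysis. Mean ± S.D.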

[6] = Acute toxicity in Swiss albino mouse assessed as body weight at 50 mg/kg, po observed on day 1 (reference value: 20.38 +/- 0.24 g); format: organism-based; settings: in vivo, 24 h, time 1 day
[7] = Acute toxicity in Swiss albino mouse assessed as body weight at 1000 mg/kg, po observed on day 1 (reference value: 20.38 +/- 0.24 g); format: organism-based; settings: in vivo, 24 h, time 1 day
[8] = Acute toxicity in Swiss albino mouse assessed as SGOT level at 5 mg/kg, po measured after 7 days (reference value: 31.99 +/- 3.37 U/L); format: organism-based; settings: in vivo, 168 h, time 7 day
[9] = Acute toxicity in Swiss albino mouse assessed as SGOT level at 1000 mg/kg, po measured after 7 days (reference value: 31.99 +/- 3.37 U/L); format: organism-based; settings: in vivo, 168 h, time 7 day
[10] = Acute toxicity in Swiss albino mouse assessed as cholesterol level at 300 mg/kg, po measured after 7 days (reference value: 265.76 +/- 24.78 mg/dL); format: organism-based; settings: in vivo, 168 h, time 7 day
[11] = Acute toxicity in Swiss albino mouse assessed as tissue protein level at 5 mg/kg, po measured after 7 days (reference value: 0.029 +/- 0.004 mg/ml); format: organism-based; settings: in vivo, 168 h, time 7 day
[12] = Acute toxicity in Swiss albino mouse assessed as tissue protein level at 50 mg/kg, po measured after 7 days (reference value: 0.029 +/- 0.004 mg/ml); format: organism-based; settings: in vivo, 168 h, time 7 day
[13] = Acute toxicity in Swiss albino mouse assessed as tissue protein level at 1000 mg/kg, po measured after 7 days (reference value: 0.029 +/- 0.004 mg/ml); format: organism-based; settings: in vivo, 168 h, time 7 day
[14] = Acute toxicity in Swiss albino mouse assessed as malondialdehyde level at 5 mg/kg, po measured after 7 days (reference value: 0.14 +/- 0.01 nM/mg); format: organism-based; settings: in vivo, 168 h, time 7 day
[15] = Acute toxicity in Swiss albino mouse assessed as lymphocyte count at 5 mg/kg, po measured after 7 days (reference value: 37.97 +/- 1.80 %); format: organism-based; settings: in vivo, 168 h, time 7 day
[16] = Acute toxicity in Swiss albino mouse assessed as monocyte count at 1000 mg/kg, po measured after 7 days (reference value: 12.58 +/- 2.86 %); format: organism-based; settings: in vivo, 168 h, time 7 day
[17] = Acute toxicity in Swiss albino mouse assessed as basophil count at 50 mg/kg, po measured after 7 days (reference value: 1.50 +/- 0.29 %); format: organism-based; settings: in vivo, 168 h, time 7 day
[18] = Acute toxicity in Swiss albino mouse assessed as absolute brain weight at 5 mg/kg, po measured after 7 days (reference value: 0.37 +/- 0.02 g); format: organism-based; settings: in vivo, 168 h, time 7 day
[19] = Acute toxicity in Swiss albino mouse assessed as absolute liver weight at 1000 mg/kg, po measured after 7 days (reference value: 1.11 +/- 0.04 g); format: organism-based; settings: in vivo, 168 h, time 7 day
[20] = Acute toxicity in Swiss albino mouse assessed as absolute lung weight at 300 mg/kg, po measured after 7 days (reference value: 0.16 +/- 0.01 g); format: organism-based; settings: in vivo, 168 h, time 7 day
[21] = Acute toxicity in Swiss albino mouse assessed as absolute heart weight at 1000 mg/kg, po measured after 7 days (reference value: 0.12 g); format: organism-based; settings: in vivo, 168 h, time 7 day
[22] = Acute toxicity in Swiss albino mouse assessed as absolute uterus weight at 5 mg/kg, po measured after 7 days (reference value: 0.27+/- 0.07 g); format: organism-based; settings: in vivo, 168 h, time 7 day
[23] = Acute toxicity in Swiss albino mouse assessed as absolute uterus weight at 300 mg/kg, po measured after 7 days (reference value: 0.27+/- 0.07 g); format: organism-based; settings: in vivo, 168 h, time 7 day
[24] = Acute toxicity in Swiss albino mouse assessed as relative liver weight at 5 mg/kg, po measured after 7 days (reference value: 6.81 +/- 2.14 %); format: organism-based; settings: in vivo, 168 h, time 7 day
[25] = Acute toxicity in Swiss albino mouse assessed as relative lung weight at 50 mg/kg, po measured after 7 days (reference value: 0.70 +/- 0.08 %); format: organism-based; settings: in vivo, 168 h, time 7 day
[26] = Acute toxicity in Swiss albino mouse assessed as relative lung weight at 300 mg/kg, po measured after 7 days (reference value: 0.70 +/- 0.08 %); format: organism-based; settings: in vivo, 168 h, time 7 day
[27] = Acute toxicity in Swiss albino mouse assessed as relative spleen weight at 5 mg/kg, po measured after 7 days (reference value: 0.73 +/- 0.14 %); format: organism-based; settings: in vivo, 168 h, time 7 day
[28] = Acute toxicity in Swiss albino mouse assessed as relative heart weight at 1000 mg/kg, po measured after 7 days (reference value: 0.51 +/- 0.02 %); format: organism-based; settings: in vivo, 168 h, time 7 day
[29] = Acute toxicity in Swiss albino mouse assessed as relative uterus weight at 300 mg/kg, po measured after 7 days (reference value: 1.63 +/- 0.71 %); format: organism-based; settings: in vivo, 168 h, time 7 day
[30] = Acute toxicity in Swiss albino mouse assessed as relative ovary weight at 300 mg/kg, po measured after 7 days (reference value: 0.07 +/- 0.02 %); format: organism-based; settings: in vivo, 168 h, time 7 day

**Q.** For `CCCCN(C)C(=O)CCCCOc1ccc([C@H]2c3ccc(OC)cc3OC(C)(C)[C@@H]2c2ccccc2)cc1`, which Activity (Calvarial osteoblast) is on record?
**A.** Active

**Q.** What about the Activity (Mus musculus [1]) of the same compound?
**A.** Active

**Q.** What about the Activity (Mus musculus [2]) of the same compound?
**A.** Active

**Q.** And the C0 at 24 h [3]?
**A.** 610 ng/mL

**Q.** What about the clearance [4] of the same compound?
**A.** 18.4 mL/min/kg

**Q.** And the k el at 24 h [5]?
**A.** 5.39e-05 s⁻¹

**Q.** And the Activity [6]?
**A.** 20.38 g

**Q.** What about the Activity [7] of the same compound?
**A.** 18.42 g

**Q.** And the Activity [8]?
**A.** 33.05 U/L

**Q.** What about the Activity [9] of the same compound?
**A.** 38.6 U/L

**Q.** And the Activity [10]?
**A.** 257.26 mg/dL

**Q.** What about the Activity [11] of the same compound?
**A.** 0.035 mg/mL

**Q.** What about the Activity [12] of the same compound?
**A.** 0.036 mg/mL

**Q.** And the Activity [13]?
**A.** 0.032 mg/mL

**Q.** What about the Activity [14] of the same compound?
**A.** 0.14 nM/mg

**Q.** What about the Activity [15] of the same compound?
**A.** 39.08%

**Q.** And the Activity [16]?
**A.** 12.27%

**Q.** And the Activity [17]?
**A.** 0.5%

**Q.** And the Activity [18]?
**A.** 0.35 g

**Q.** And the Activity [19]?
**A.** 1.07 g

**Q.** And the Activity [20]?
**A.** 0.17 g

**Q.** What about the Activity [21] of the same compound?
**A.** 0.12 g

**Q.** And the Activity [22]?
**A.** 0.3 g

**Q.** What about the Activity [23] of the same compound?
**A.** 0.33 g

**Q.** What about the Activity [24] of the same compound?
**A.** 4.84%

**Q.** What about the Activity [25] of the same compound?
**A.** 0.84%

**Q.** And the Activity [26]?
**A.** 0.73%

**Q.** What about the Activity [27] of the same compound?
**A.** 0.46%

**Q.** What about the Activity [28] of the same compound?
**A.** 0.57%

**Q.** And the Activity [29]?
**A.** 1.23%

**Q.** What about the Activity [30] of the same compound?
**A.** 0.29%
